Data: publication PMC12466149 (eBioMedicine, 2025)
“Also recorded” adds a separate entry of the source.

Tests used:
[1] = system: MC65 Tet-Off cells (Aβ expressed); experiment: Protection against Aβ toxicity in MC65 Tet-Off cells; assay type: cell-based, human; settings: any concentration of rotenone; data not shown
Outline: (§1)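 MC65 human neuroblastoma cells in high-glucose DMEM with 10% FBS, 1 mM pyruvate and nonessential amino acids, 5% CO2, 37 °C. Tet-Off (Aβ expressed) cells got test compound at 2 nM–5 μM, optionally after 30 min pretreatment with 32 nM rotenone. Tet-On cells got vehicle or 32 nM rotenone. Viability at 3 days by MTT: 0.25 mg/ml, 4 h at 37 °C, solubilised in HCl/isopropanol, read at 570 nm. Tet-On vehicle set as 100%.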

SH-SY5Y APPSWE cells = experiment: Mitochondrial stress test; assay type: cell-based, human; settings: rotenone 256 nM
Outline: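 For SH-SY5Y cells stably expressing APPSWE, cells were held 1 h at 37 °C without CO2 in XF DMEM pH 7.4 (1 mM pyruvate, 2 mM glutamine, 10 mM glucose). OCR was recorded basally, then after oligomycin A and FCCP (each titrated over 0.5–3 μM) and 0.5 μM rotenone plus 0.5 μM antimycin A. Hoechst (5 μM final) was used for cell-count normalisation. SRC = maximal minus basal OCR.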

[2] = system: mitochondrial complex I (mtCI); experiment: mtCI activity in isolated brain mitochondria; assay type: biochemical, mouse; settings: 1 μM rotenone
Outline: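 Mouse brain mitochondria isolated by differential centrifugation (5900×g 4 min, then 12,000×g 10 min, 4 °C) in mannitol/sucrose/HEPES-Tris/EGTA medium, pH 7.4, with BSA and 0.02% digitonin. Complex I activity measured spectrophotometrically at 25 °C as oxidation of 0.15 mM NADH at 340 nm. Buffer: sucrose/Tris-HCl pH 7.5/KCl with 10 μM cytochrome c, 40 μg/ml alamethicin and 1 mM MgCl2.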

MC65 Tet-On cells [3] = experiment: Cytotoxicity in MC65 Tet-On cells; assay type: cell-based, human; settings: 32 nM rotenone
Outline: as §1

MC65 Tet-On cells [4] = experiment: Real-time respirometry; assay type: cell-based, human

**Q.** With C=C(C)[C@H]1Cc2c(ccc3c2O[C@@H]2COc4cc(OC)c(OC)cc4[C@@H]2C3=O)O1 [rotenone] as the compound, how does the “Protection against Aβ toxicity” value [1] read?
**A.** Its value is “did not protect”.

**Q.** And the “Spare respiratory capacity (SRC)” value (SH-SY5Y APPSWE cells)?
**A.** Its value is “did not improve SRC”.

**Q.** And the “mtCI inhibition (in words)” value [2]?
**A.** The value was “complete inhibition; also recorded: completely inhibits”.

**Q.** And the Cytotoxicity (MC65 Tet-On cells [3])?
**A.** The Cytotoxicity was “show no toxicity; also recorded: did not induce cell death”.

**Q.** And the “Reduction of OCR” value (MC65 Tet-On cells [4]; 32 nM rotenone, within 30 min)?
**A.** The value was 50%.

**Q.** And the Effect on respiration (MC65 Tet-On cells [4]; kinetic injection)?
**A.** The Effect on respiration was “immediately blocked respiration”.
